Data from ChEMBL document CHEMBL1275302, “Synthesis and in vitro antiproliferative activity of 5-alkyl-12(H)-quino[3,4-b] [1,4]benzothiazinium salts” (Eur J Med Chem, 2010).
Values after ≈ are worked out from the molar mass of the structure shown. Active and inactive are the calls of the source. The rule behind the calls is not given here.

What was measured:
Format in all cases: functional, cell-based
[1] = tested on: Lewis lung carcinoma cell line; experiment: Antiproliferative activity against mouse LLC cells after 24 hrs by MTS assay
In short: (§1)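 Cells kept at 37 °C, 5% CO2; seeded 1 × 10⁴ cells/well in D-MEM with 12% FCS, streptomycin and penicillin. After 24 h (about 80% confluent), aqueous stocks (DMSO added if needed) diluted in medium and added at various concentrations, 12 or 24 h incubation. Cells washed in PBS, resuspended in Phenol Red-free DMEM with MTS; formazan absorbance read. Survival as % of control; mean ± SD of three experiments; IC50 determined.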

HCT-116 [2] = experiment: Antiproliferative activity against human HCT116 cells after 24 hrs by MTS assay; conditions: HCT-116, 24 h; in short: as §1
[3] = tested on: Lewis lung carcinoma cell line; experiment: Antiproliferative activity against mouse LLC cells at 0.1 to 100 ug/ml after 24 hrs by MTS assay; in short: as §1
HCT-116 [4] = experiment: Antiproliferative activity against human HCT116 cells at 0.1 to 100 ug/ml after 24 hrs by MTS assay; in short: as §1

SMILES: C[n+]1cc2c(c3ccccc31)Nc1ccc(F)cc1S2.[Cl-]
- IC50 [1]: 6.4 µg/mL
- IC50 (HCT-116 [2]): 6.7 µg/mL

SMILES: C[n+]1cc2c(c3ccccc31)Nc1cc(O)ccc1S2.[Cl-]
- IC50 [1]: 5.7 µg/mL
- IC50 (HCT-116 [2]): 7.6 µg/mL

SMILES: CCCC[n+]1cc2c(c3ccccc31)Nc1ccccc1S2.[Br-]
- IC50 [1]: 14 µg/mL
- IC50 (HCT-116 [2]): 14.4 µg/mL

SMILES: C[n+]1cc2c(c3ccccc31)Nc1cccnc1S2.[Cl-]
- IC50 [1]: 13.2 µg/mL
- IC50 (HCT-116 [2]): 17.2 µg/mL

SMILES: C[n+]1cc2c(c3ccccc31)Nc1c(N)cccc1S2
- Activity [3]: inactive
- Activity (HCT-116 [4]): inactive

SMILES: C[n+]1cc2c(c3ccccc31)Nc1ccc(O)cc1S2.[Cl-]
- IC50 [1]: 7.2 µg/mL
- IC50 (HCT-116 [2]): 6.7 µg/mL

SMILES: C[n+]1cc2c(c3ccccc31)Nc1ccc(N)cc1S2.[Cl-]
- IC50 [1]: 8.9 µg/mL
- IC50 (HCT-116 [2]): 5.1 µg/mL

SMILES: Cc1ccc2c(c1)Sc1c[n+](C)c3ccccc3c1N2.[Cl-]
- IC50 [1]: 8.8 µg/mL
- IC50 (HCT-116 [2]): 4.4 µg/mL

SMILES: C[n+]1cc2c(c3ccccc31)Nc1ccc(Br)cc1S2.[Cl-]
- IC50 [1]: 6.5 µg/mL
- IC50 (HCT-116 [2]): 6.9 µg/mL

SMILES: C[n+]1cc2c(c3ccccc31)Nc1ccc(Cl)cc1S2.[Cl-]
- IC50 [1]: 5.4 µg/mL
- IC50 (HCT-116 [2]): 7.4 µg/mL

SMILES: CCCCCCCCCC[n+]1cc2c(c3ccccc31)Nc1ccccc1S2.[Br-]
- IC50 [1]: 17.1 µg/mL
- IC50 (HCT-116 [2]): 19.6 µg/mL

SMILES: C[n+]1cc2c(c3ccccc31)Nc1cc(N)ccc1S2.[Cl-]
- IC50 [1]: 4.7 µg/mL
- IC50 (HCT-116 [2]): 2.2 µg/mL

SMILES: C[n+]1cc2c(c3ccccc31)Nc1c(O)cccc1S2
- Activity [3]: inactive
- Activity (HCT-116 [4]): inactive

SMILES: COc1cccc2c1C(=O)c1c(O)c3c(c(O)c1C2=O)C[C@@](O)(C(=O)CO)C[C@@H]3O[C@H]1C[C@H](N)[C@H](O)[C@H](C)O1 [DOXORUBICIN]
- IC50 [1]: 3.7 µg/mL (≈ 6.81 µM)
- IC50 (HCT-116 [2]): 3.3 µg/mL (≈ 6.07 µM)

SMILES: C[n+]1cc2c(c3ccccc31)Nc1ccccc1S2.[Cl-]
- IC50 [1]: 2.3 µg/mL
- IC50 (HCT-116 [2]): 7.8 µg/mL

SMILES: Cc1cccc2c1Nc1c(c[n+](C)c3ccccc13)S2
- Activity [3]: inactive
- Activity (HCT-116 [4]): inactive
